In ChEMBL document CHEMBL4689842, “EUbOPEN Chemogenomics Library wave 1” (2021):

Test system: HEK-293T
Test: Multiplex assay against HEK293T;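 for Population Tubulin-Different-Phenotype (%): share of the cells with healthy nuclei that show this phenotype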
Assay type: toxicity, cell-based
Details: human
Method in brief: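 Live cells were stained at seeding with Hoechst33342, BioTracker Green Microtubule Cytoskeleton Dye, MitoTracker Red and Annexin V Alexa Fluor 680, then imaged on a CQ1 microscope at 37°C and 5% CO2 after compound addition. CellPathfinder machine-learning gating split cells into Hoechst high-intensity objects or normal cells. Normal cells were split into healthy, pyknosed or fragmented nuclei, and pyknosed cells into mitotic or apoptotic. Tubulin, mitochondrial-mass and membrane-permeability phenotypes are per cents of healthy-nucleus cells.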

[1] = 12 h, 1 µM, compound concentration 1 uM, replicate 1
[2] = 12 h, 1 µM, compound concentration 1 uM, replicate 2
[3] = 12 h, 10 µM, compound concentration 10 uM, replicate 1
[4] = 12 h, 10 µM, compound concentration 10 uM, replicate 2
[5] = 24 h, 1 µM, compound concentration 1 uM, replicate 1
[6] = 24 h, 1 µM, compound concentration 1 uM, replicate 2
[7] = 24 h, 10 µM, compound concentration 10 uM, replicate 1
[8] = 24 h, 10 µM, compound concentration 10 uM, replicate 2
[9] = 48 h, 1 µM, compound concentration 1 uM, replicate 1
[10] = 48 h, 1 µM, compound concentration 1 uM, replicate 2
[11] = 48 h, 10 µM, compound concentration 10 uM, replicate 1
[12] = 48 h, 10 µM, compound concentration 10 uM, replicate 2

Cc1cccc(CN2CCN(C(c3ccccc3)c3ccc(Cl)cc3)CC2)c1.Cl.Cl (configuration not stated)
Population Apoptotic (%) [1]: 52%
Population Fragmented Nuclei (%) [1]: 13%
Population Healthy Nuclei (%) [1]: 25%
Population Hoechst High Intensity Objects (%) [1]: 19%
Population Membrane Permeable-Phenotype (%) [1]: 0%
Population Mitochondria Different-Phenotype (%) [1]: 73%
Population Mitotic Cells (%) [1]: 47%
Population Normal (%) [1]: 80%
Population Pyknosed Nuclei (%) [1]: 60%
Population Tubulin-Different-Phenotype (%) [1]: 39%
Total Cell Count [1]: 198
Population Apoptotic (%) [2]: 9%
Population Fragmented Nuclei (%) [2]: 6%
Population Healthy Nuclei (%) [2]: 48%
Population Hoechst High Intensity Objects (%) [2]: 3%
Population Membrane Permeable-Phenotype (%) [2]: 10%
Population Mitochondria Different-Phenotype (%) [2]: 25%
Population Mitotic Cells (%) [2]: 90%
Population Normal (%) [2]: 96%
Population Pyknosed Nuclei (%) [2]: 44%
Population Tubulin-Different-Phenotype (%) [2]: 18%
Total Cell Count [2]: 170
Population Apoptotic (%) [3]: 69%
Population Fragmented Nuclei (%) [3]: 10%
Population Healthy Nuclei (%) [3]: 40%
Population Hoechst High Intensity Objects (%) [3]: 16%
Population Membrane Permeable-Phenotype (%) [3]: 3%
Population Mitochondria Different-Phenotype (%) [3]: 96%
Population Mitotic Cells (%) [3]: 30%
Population Normal (%) [3]: 83%
Population Pyknosed Nuclei (%) [3]: 49%
Population Tubulin-Different-Phenotype (%) [3]: 85%
Total Cell Count [3]: 255
Population Apoptotic (%) [4]: 42%
Population Fragmented Nuclei (%) [4]: 8%
Population Healthy Nuclei (%) [4]: 38%
Population Hoechst High Intensity Objects (%) [4]: 3%
Population Membrane Permeable-Phenotype (%) [4]: 6%
Population Mitochondria Different-Phenotype (%) [4]: 73%
Population Mitotic Cells (%) [4]: 57%
Population Normal (%) [4]: 96%
Population Pyknosed Nuclei (%) [4]: 53%
Population Tubulin-Different-Phenotype (%) [4]: 69%
Total Cell Count [4]: 206
Population Apoptotic (%) [5]: 51%
Population Fragmented Nuclei (%) [5]: 11%
Population Healthy Nuclei (%) [5]: 33%
Population Hoechst High Intensity Objects (%) [5]: 17%
Population Membrane Permeable-Phenotype (%) [5]: 1%
Population Mitochondria Different-Phenotype (%) [5]: 73%
Population Mitotic Cells (%) [5]: 48%
Population Normal (%) [5]: 82%
Population Pyknosed Nuclei (%) [5]: 55%
Population Tubulin-Different-Phenotype (%) [5]: 43%
Total Cell Count [5]: 204
Population Apoptotic (%) [6]: 10%
Population Fragmented Nuclei (%) [6]: 6%
Population Healthy Nuclei (%) [6]: 66%
Population Hoechst High Intensity Objects (%) [6]: 4%
Population Membrane Permeable-Phenotype (%) [6]: 7%
Population Mitochondria Different-Phenotype (%) [6]: 26%
Population Mitotic Cells (%) [6]: 89%
Population Normal (%) [6]: 95%
Population Pyknosed Nuclei (%) [6]: 26%
Population Tubulin-Different-Phenotype (%) [6]: 33%
Total Cell Count [6]: 221
Population Apoptotic (%) [7]: 75%
Population Fragmented Nuclei (%) [7]: 11%
Population Healthy Nuclei (%) [7]: 41%
Population Hoechst High Intensity Objects (%) [7]: 15%
Population Membrane Permeable-Phenotype (%) [7]: 0%
Population Mitochondria Different-Phenotype (%) [7]: 96%
Population Mitotic Cells (%) [7]: 24%
Population Normal (%) [7]: 84%
Population Pyknosed Nuclei (%) [7]: 46%
Population Tubulin-Different-Phenotype (%) [7]: 87%
Total Cell Count [7]: 274
Population Apoptotic (%) [8]: 59%
Population Fragmented Nuclei (%) [8]: 6%
Population Healthy Nuclei (%) [8]: 56%
Population Hoechst High Intensity Objects (%) [8]: 3%
Population Membrane Permeable-Phenotype (%) [8]: 6%
Population Mitochondria Different-Phenotype (%) [8]: 87%
Population Mitotic Cells (%) [8]: 40%
Population Normal (%) [8]: 96%
Population Pyknosed Nuclei (%) [8]: 37%
Population Tubulin-Different-Phenotype (%) [8]: 81%
Total Cell Count [8]: 246
Population Apoptotic (%) [9]: 49%
Population Fragmented Nuclei (%) [9]: 18%
Population Healthy Nuclei (%) [9]: 34%
Population Hoechst High Intensity Objects (%) [9]: 17%
Population Membrane Permeable-Phenotype (%) [9]: 2%
Population Mitochondria Different-Phenotype (%) [9]: 47%
Population Mitotic Cells (%) [9]: 50%
Population Normal (%) [9]: 82%
Population Pyknosed Nuclei (%) [9]: 47%
Population Tubulin-Different-Phenotype (%) [9]: 34%
Total Cell Count [9]: 244
Population Apoptotic (%) [10]: 15%
Population Fragmented Nuclei (%) [10]: 10%
Population Healthy Nuclei (%) [10]: 75%
Population Hoechst High Intensity Objects (%) [10]: 4%
Population Membrane Permeable-Phenotype (%) [10]: 5%
Population Mitochondria Different-Phenotype (%) [10]: 7%
Population Mitotic Cells (%) [10]: 84%
Population Normal (%) [10]: 95%
Population Pyknosed Nuclei (%) [10]: 13%
Population Tubulin-Different-Phenotype (%) [10]: 20%
Total Cell Count [10]: 397
Population Apoptotic (%) [11]: 61%
Population Fragmented Nuclei (%) [11]: 13%
Population Healthy Nuclei (%) [11]: 55%
Population Hoechst High Intensity Objects (%) [11]: 12%
Population Membrane Permeable-Phenotype (%) [11]: 2%
Population Mitochondria Different-Phenotype (%) [11]: 89%
Population Mitotic Cells (%) [11]: 38%
Population Normal (%) [11]: 87%
Population Pyknosed Nuclei (%) [11]: 31%
Population Tubulin-Different-Phenotype (%) [11]: 83%
Total Cell Count [11]: 309
Population Apoptotic (%) [12]: 44%
Population Fragmented Nuclei (%) [12]: 7%
Population Healthy Nuclei (%) [12]: 68%
Population Hoechst High Intensity Objects (%) [12]: 4%
Population Membrane Permeable-Phenotype (%) [12]: 4%
Population Mitochondria Different-Phenotype (%) [12]: 67%
Population Mitotic Cells (%) [12]: 55%
Population Normal (%) [12]: 95%
Population Pyknosed Nuclei (%) [12]: 24%
Population Tubulin-Different-Phenotype (%) [12]: 71%
Total Cell Count [12]: 355
